Rows were chosen to be rich in hits. Some 2.6% of all compounds tested hit in one or more screens of this group.
PHOSPHO1 inh: blocks human PHOSPHO1 phosphatase activity. Q8TCT1. recombinant PHOSPHO1, absorbance phosphatase assay. inhibition, % at 13.3 µM. 290,000 tested, 1.1% active. AID 1565; in the data active means inhibition above about 60%
Target sequence (Q8TCT1 whole entry, looked up): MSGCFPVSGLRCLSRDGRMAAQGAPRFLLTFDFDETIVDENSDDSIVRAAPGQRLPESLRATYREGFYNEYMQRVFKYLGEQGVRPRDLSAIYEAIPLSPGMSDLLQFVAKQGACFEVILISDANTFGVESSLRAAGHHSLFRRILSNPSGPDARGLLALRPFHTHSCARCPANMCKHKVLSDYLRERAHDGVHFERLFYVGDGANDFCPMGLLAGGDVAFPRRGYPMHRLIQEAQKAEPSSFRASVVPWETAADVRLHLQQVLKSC
ARFGAP1 inhibitor: inhibits rat ARF GTPase activating protein 1. Q62848. 360,000 tested, 0.26% active. inhibition, % at 16.5 µM. Arfgap1-stimulated ARF1 GTP hydrolysis, GDP FP detection;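 active means inhibition above a per-plate limit, mean inhibition of low control wells plus 3 SD, cut at about 25% in these data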;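 further: 0% = DMSO wells with enzyme and 100% = wells lacking Arfgap1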
Target sequence (Q62848 1-136 limits assumed): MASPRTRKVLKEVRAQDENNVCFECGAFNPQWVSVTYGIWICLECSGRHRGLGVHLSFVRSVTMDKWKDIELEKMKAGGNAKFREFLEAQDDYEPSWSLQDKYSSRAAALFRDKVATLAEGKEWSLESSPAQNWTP
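system = rat Arfgap1 catalytic domain, aa 1-136 | technique = FP, GDP Alexa 633 tracer displaced from anti-GDP antibody, 620/688 nm | compound = one concentration, 16.5 µM, DMSO 1.26% | medium = HEPES-based buffer, pH 7.5 | timing = compound-enzyme preincubation 20 min, reaction 120 min, detection 60 min, 25 °C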
ASAP1 inh: ASAP1 ArfGAP inhibition | ASAP1-stimulated ARF1 GTP hydrolysis, GDP FP detection | Q9ULH1 | AID 624377 | inhibition, % at 16.5 µM | 360,000 tested, 0.19% active; in the data active means inhibition above about 25%;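 further: 0% = vehicle with enzyme and substrate and 100% = no enzyme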
IMP-1 inh-1: blocks Pseudomonas aeruginosa IMP-1 metallo-beta-lactamase; purified IMP-1, nitrocefin hydrolysis, epi-absorbance fluorescence; inhibition, % at 5.6 µM; 290,000 tested, 0.45% active;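 active means inhibition above the mean plus 3 SD of all compounds in the same screening run, cut at about 4.5% in these data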;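 further: 0% = IMP-1 with DMSO and 100% = DMSO wells lacking enzyme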
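Assay system: purified IMP-1; Quantity: IMP-1 0.2 nM before substrate addition; Medium: HEPES buffer pH 7.1 with ZnSO4 and Brij 35; Incubation: 15 min enzyme–compound preincubation, then 25 min nitrocefin reaction, 25 °C; Signal: fluorescence quenching readout, ex 480/em 530 nm; Controls: DMSO with and without IMP-1; Repeats: singlicate testing.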
VIM-2 inh: blocks Pseudomonas aeruginosa VIM-2 metallo-beta-lactamase; 290,000 tested, 0.89% active; AID 1527; purified VIM-2, nitrocefin hydrolysis, epi-absorbance fluorescence; inhibition, % at 5.6 µM;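 active means inhibition above the mean of all tested compounds plus 3 SD, cutoff set per screening run, cut at about 7.5% in these data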;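 further: red hydrolysis product quenches plate fluorescence so inhibitors raise well fluorescence; 0% = enzyme with DMSO and 100% = DMSO without enzyme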
Calb FLC: affects C. albicans growth with fluconazole; 300,000 tested, 0.57% active; growth inhibition, % (concentration not given with the values); C. albicans CaCi-2 (fluconazole-resistant clinical isolate) + fluconazole, Alamar Blue growth, 48 h;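 active means growth inhibition above about 58% in most replicates, limit read from the data, passing the limit was not always enough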;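 further: all wells also contain fluconazole at 8 µg/ml as a sub-toxic cotreatment; 0% = median of DMSO wells and 100% = median of geldanamycin control wells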
IMP-1 inh-2: selectivity counter-screen for VIM-2 inhibitors: IMP-1 metallo-beta-lactamase inhibitors | shares compounds with VIM-2 inh | purified IMP-1, nitrocefin hydrolysis, epi-absorbance fluorescence | inhibition, % at 5.6 µM | 1,300 tested, under 10 active; call rule not given here;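 further: 0% = enzyme with vehicle and 100% = vehicle without enzyme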
VIM-2 FRET inh: VIM-2 FRET inhibition, artifact counter-screen | shares compounds with VIM-2 inh | purified VIM-2, CCF2 FRET substrate hydrolysis | inhibition, % at 5.6 µM | 1,300 tested, 23% active;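 active means inhibition above the mean of all tested compounds plus 3 SD, cut at about 19% in these data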;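 further: 0% = VIM-2 plus DMSO and 100% = no enzyme wells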
TEM-1 counter: TEM-1 inhibition, counter-screen for VIM-2 inhibitors; shares compounds with VIM-2 inh; Purified TEM-1, nitrocefin hydrolysis, epi-absorbance fluorescence; inhibition, % at 5.6 µM; 1,300 tested, 3% active; AID 1866;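 active means inhibition above that campaign's mean inhibition plus 3 SD, cut at about 0.46% in these data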;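 further: 0% = TEM-1 with DMSO and 100% = TEM-1 with 100 µM potassium clavulanate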
Target sequence (P62593 whole entry, looked up): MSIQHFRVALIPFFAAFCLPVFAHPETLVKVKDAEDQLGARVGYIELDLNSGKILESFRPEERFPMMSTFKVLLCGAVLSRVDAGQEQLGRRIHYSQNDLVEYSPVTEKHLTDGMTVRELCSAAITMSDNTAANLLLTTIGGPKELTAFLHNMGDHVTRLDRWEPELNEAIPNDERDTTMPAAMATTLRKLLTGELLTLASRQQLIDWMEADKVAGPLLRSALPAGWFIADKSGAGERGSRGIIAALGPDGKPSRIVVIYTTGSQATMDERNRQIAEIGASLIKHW
VIM-2 inh conf: confirmation of P. aeruginosa VIM-2 metallo-beta-lactamase inhibitors. 1,300 tested, 96% active. shares compounds with VIM-2 inh. inhibition, % at 5.6 µM. purified VIM-2, nitrocefin hydrolysis, epi-absorbance;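 active means inhibition of the VIM-2 beta-lactamase enzyme above about 11% from the earlier first-round screen, limit read from the data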;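 further: 0% = VIM-2 with DMSO and 100% = buffer wells without enzyme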
* marks the source's active call; other numbers are inactive results; ? = inconclusive; nt = no result shown.

SMILES	PHOSPHO1 inh	ARFGAP1 inhibitor	ASAP1 inh	IMP-1 inh-1	VIM-2 inh	Calb FLC	IMP-1 inh-2	VIM-2 FRET inh	TEM-1 counter	VIM-2 inh conf
CN(C)c1ccc(/C=N/NC(=O)c2ccc3nc[nH]c3c2)cc1	23.1	5.8	3.2	-3.8	-3.3	-1.0	nt	nt	nt	nt
CSc1nnc(-c2cc3c(-c4ccccc4)nn(C)c3s2)n1C	31.7	9.5	-0.7	-1.8	18.9*	-2.2	-2.8	0.3	-5.3	26.4*
Cn1c2ccccc2c2nnc(SCCN3CCOCC3)nc21	-56.0	10.7	9.1	-2.1	17.1*	2.5	-3.1	0.4	-9.3	23.0*
CCN(CC)CCNC(=O)c1cc2c(-c3cccc(OC)c3)nn(C)c2s1	14.0	5.5	11.1	-1.9	13.8*	8.7	-2.0	3.8	-4.4	22.6*
O=C(NCc1ccccc1)c1cc(C2CCCN(C(=O)c3ccccc3)C2)on1 (configuration not stated)	nt	-8.5	3.1	nt	nt	nt	nt	nt	nt	nt
O=C(CN1CCOCC1)n1c2c(c3ccccc31)CCCC2	6.5	8.8	7.4	-1.2	12.9*	-9.0	-3.7	6.1	-7.2	5.4
CCOC(=O)N1CCN(C(=O)c2ccc3c(=O)n(-c4ccc(OC)cc4)c(=S)[nH]c3c2)CC1	-8.2	-3.2	-5.2	-3.1	-2.7	1.3	nt	nt	nt	nt
CC(C)C#Cc1cnc2c(c1)C(=O)N([C@@H](C)CO)C[C@@H](C)[C@H](CN(C)Cc1cccc(F)c1)O2	nt	9.4	-3.8	nt	nt	nt	nt	nt	nt	nt
C[C@@H]1CN([C@@H](C)CO)C(=O)CCCn2cc(nn2)CO[C@H]1CN(C)C(=O)Nc1ccccc1	nt	-0.1	-11.4	nt	nt	nt	nt	nt	nt	nt
O=C1NN=C2CCCCCCC12 (configuration not stated)	nt	3.6	3.6	nt	nt	nt	nt	nt	nt	nt
CN1CCN(CCCn2cnc3c(=O)oc4ccccc4c32)CC1	17.4	-4.3	-4.7	-1.4	20.8*	-6.1	-3.2	-0.1	-9.1	39.8*
CCN(CC)CCN(C)C(=O)c1[nH]c(C(F)(F)F)nc1-c1ccccc1	nt	11.4	3.4	nt	nt	nt	nt	nt	nt	nt
O=[N+]([O-])c1ccccc1/C=C/C=N/n1c(-c2ccccc2F)n[nH]c1=S	1.8	13.7	-1.0	-1.8	13.5*	-3.4	-1.4	33.7*	-4.5	21.2*
C[C@@H]1CN([C@@H](C)CO)C(=O)c2cc(NS(=O)(=O)c3ccc(F)cc3)ccc2O[C@@H](C)CCCCO[C@H]1CN(C)C(=O)NC1CCCCC1	nt	-11.6	-7.3	nt	nt	nt	nt	nt	nt	nt
CCc1cc(=O)oc2c(C)c(OCC(=O)NC3CC(C)(C)NC(C)(C)C3)ccc12	7.2	nt	nt	-3.6	14.3*	-8.0	-2.2	-0.8	-9.3	22.2*
CCCc1cc(=O)oc2c(C)c(OCC(=O)N3CCC[C@@H]3C(=O)O)ccc12	18.7	9.1	5.3	-3.7	22.6*	-1.4	-2.5	41.0*	-4.7	23.7*
Cc1cccn2c(=O)c3cc(C(=O)NCc4ccco4)c(=N)n(C(C)C)c3nc12	14.4	-9.5	-7.0	-6.1	12.5*	-8.1	-4.1	-30.0	-4.8	27.0*
Cc1cc(Nc2cccc(Br)c2)cc(=O)n1-c1cccc(Br)c1	nt	10.9	-7.1	nt	nt	nt	nt	nt	nt	nt
CC(C)(C)C(=O)Nc1nnc(SCC(=O)NCc2cccs2)s1	-19.0	3.6	-5.4	-1.5	56.3*	-2.9	-2.6	78.6*	-6.3	61.3*
COc1ccc(-c2n[nH]c(=S)n2-c2ccc3c(c2)OCCO3)cc1	18.6	0.4	0.4	-5.2	13.4*	26.2	-2.8	34.2*	-7.5	19.5*
CN1CCN(C(=O)CNc2ccc(C(F)(F)F)cc2[N+](=O)[O-])CC1	-18.8	-6.5	-1.6	0.2	23.9*	0.3	-2.6	-2.1	-5.6	38.4*
COc1ccc(-c2ccc(CN3C(C(C)C)C(=O)N(Cc4cn(CCC5OCCO5)nn4)CCS3(=O)=O)cc2)cc1 (configuration not stated)	nt	7.7	-7.0	nt	nt	nt	nt	nt	nt	nt
c1ccc2c(Nc3ccc4c(c3)OCCO4)c3c(nc2c1)CCCC3	-3.9	-9.8	1.0	-0.5	14.8*	-2.8	-3.0	-4.8	-1.7	22.8*
CC(=O)N1CCOC12CCN(Cc1ccccc1)CC2	nt	-4.9	-1.5	nt	nt	nt	nt	nt	nt	nt
O=C(Nc1ccc2nc(-c3ccccc3)[nH]c2c1)c1ccco1	7.0	-4.2	2.8	-2.4	-0.5	-43.5	nt	nt	nt	nt
SMILES	PHOSPHO1 inh	ARFGAP1 inhibitor	ASAP1 inh	IMP-1 inh-1	VIM-2 inh	Calb FLC	IMP-1 inh-2	VIM-2 FRET inh	TEM-1 counter	VIM-2 inh conf
COc1cnc(-c2ccccn2)nc1N(C)c1ccccc1	41.5	2.3	10.4	-5.2	37.2*	?	-4.5	-35.2	-2.9	46.6*
COC(=O)c1cc2c(c3c4cc(C#N)ccc4n(S(=O)(=O)c4ccc(C)cc4)c13)C(=O)N(C)C2	nt	-7.8	-14.8	nt	nt	nt	nt	nt	nt	nt
CCCCn1nnnc1C1(C)CCC(=O)N1CCc1ccccc1F (configuration not stated)	nt	1.5	1.8	nt	nt	nt	nt	nt	nt	nt
Clc1cccc(-c2ccc(/C=N/n3cnnc3)o2)c1	-63.3	-8.9	7.9	0.6	18.7*	15.1	-0.9	-3.2	1.9*	33.3*
Cc1cc(-c2ccccc2)nc2cc(C(=O)NCCCn3ccnc3)nn12	-0.9	nt	nt	-1.2	16.9*	-3.5	-1.8	-9.2	-5.4	28.1*
Cc1c(CCO)c(=O)n2c([nH]c3ccccc32)c1C#N	14.1	6.4	5.5	-1.7	20.5*	-1.2	-2.1	-3.7	-4.8	30.2*
COc1ccc(CCN2C(=O)NC(NS(=O)(=O)c3ccc(N)cc3)(C(F)(F)F)C2=O)cc1OC (configuration not stated)	4.9	6.4	4.0	-0.7	-0.9	2.2	nt	nt	nt	nt
O=[N+]([O-])c1cc(-c2ccc(/C=N\n3cnnc3)o2)cc([N+](=O)[O-])c1	10.6	-3.5	7.8	-2.3	54.4*	-3.9	-3.8	-0.8	-6.6	66.0*
COC(=O)/C=C1\OCc2ccccc21	nt	-14.3	-12.5	nt	nt	nt	nt	nt	nt	nt
CCCCc1cc(=O)oc2c3c(cc(OCC(=O)N4CCC[C@H]4C(=O)O)c12)OC(C)(C)CC3	34.3	4.3	10.4	-4.9	15.8*	-2.2	-2.8	36.1*	-5.9	20.3*
COC(=O)[C@]12C[C@H](CC(=O)NCC3CCCCC3)C(=O)N(Cc3ccccc3)C1=C[C@H](C(C)(C)C)O[C@@H]2C	nt	-2.3	-25.9	nt	nt	nt	nt	nt	nt	nt
COc1ccc(Nc2nc(N3CCN(C)CC3)nc3ccccc23)c(OC)c1	16.3	1.4	7.5	-1.4	15.8*	-15.5	-2.9	-0.1	-6.6	27.9*
